Assay outcomes as filed in PubChem.
Rad51 HR inh = blocks human Rad51 in homologous recombination; hRad51 DNA strand exchange, fluorescence dequenching; actives 0.085% (n = 200,000); inhibition, % at 10 µM;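 active means inhibition above 40% at the single screening dose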;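 further: 0% = DMSO control wells and 100% = blanks with heterologous ssDNA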
Target sequence (Q06609 whole entry, looked up): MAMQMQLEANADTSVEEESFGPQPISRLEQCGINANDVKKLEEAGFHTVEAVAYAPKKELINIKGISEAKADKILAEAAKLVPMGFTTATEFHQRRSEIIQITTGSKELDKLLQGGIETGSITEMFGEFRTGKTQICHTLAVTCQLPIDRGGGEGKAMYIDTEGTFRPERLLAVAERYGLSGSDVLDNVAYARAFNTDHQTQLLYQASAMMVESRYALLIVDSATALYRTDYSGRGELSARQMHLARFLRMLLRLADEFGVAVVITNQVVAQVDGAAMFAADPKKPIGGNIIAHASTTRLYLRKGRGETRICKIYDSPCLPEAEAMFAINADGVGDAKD
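System: hRad51 filaments on single-stranded DNA; reagent: Fluorescein- and BHQ1-tagged 47-mer duplex; compound dosing: one concentration, 10 µM final; timing: filaments 15 min 37 °C, then compound 30 min; measured by: fluorescein emission 520 nm, excitation 485 nm; benchmarks: per-plate controls and blanks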
Arbovirus anti = antivirals against arbovirus infection; inhibition, % at 10 µM; actives 0.37% (n = 200,000); AID 1251; arbovirus infection cell-based antiviral screen; in the data active means inhibition above about 30%
Yeast growth inh = chemicals that inhibit yeast BB579 growth in restrictive medium (lifespan-shortening candidates). AID 804. inhibition, % at 10 µM. S. cerevisiae BB579 growth, OD615, 48 h. actives 0.51% (n = 140,000);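 active means inhibition above a set limit, 3 SD over the mean compound inhibition, cut at about 44% in these data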
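System: Saccharomyces cerevisiae DeaD strain BB579, replicative lifespan model yeast. Buffer or medium: restrictive glucose-based CSMM-D medium. Doses: one dose, 10 µM compound with 0.25% DMSO. Timing: 4 h preincubation and 48 h exposure at 30 °C. Detection: turbidity as optical density at 615 nm. Benchmarks: amphotericin B 10 µg/mL, positive.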
Yeast lifespan up = extends the lifespan of yeast; S. cerevisiae growth with nicotinamide, OD615; deaD strain in restrictive glucose medium; inhibition of the nicotinamide effect, % at 10 µM; actives 0.68% (n = 130,000);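 active means inhibition above a set limit, placed 3 SD over the median of all compounds, cut at about 26% in these data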;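 further: 0% = nicotinamide-treated wells and 100% = cells grown without nicotinamide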
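Test system: DeaD-strain S. cerevisiae / Buffer or medium: restrictive glucose medium / Also added: nicotinamide 1.5 mM / Doses: one concentration, 10 µM, DMSO 0.25% / Schedule: 48 h at 30 °C / Signal: OD615 measurement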
Measles CPE = protection of cells from measles virus; Measles virus-infected cells, CPE protection, absorbance; protection (pct of control), % at 4 µM; actives 1.5% (n = 140,000); AID 841; in the data active means protection mostly above about 24%, no sharp cut-off; inactive means mostly below about 26%
Efa HMGR inh = blocks class II HMG-CoA reductase of Enterococcus faecalis. actives 0.41% (n = 190,000). purified E. faecalis HMGR, NADPH absorbance 340 nm kinetic. inhibition, % at 10 µM;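 active means inhibition above a set limit, the median over all tested compounds plus 3 SD, cut at about 9.5% in these data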;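 further: enzyme runs in reverse so mevalonate oxidation gives rising NADPH absorbance; 0% = complete reaction with DMSO and 100% = background rate lacking mevalonate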
* marks the source's active call; other numbers are inactive results; . = not tested or not shown. Rows were chosen to be rich in hits. Some 2.4% of all compounds tested hit in one or more screens of this group.

SMILES | Rad51 HR inh | Arbovirus anti | Yeast growth inh | Yeast lifespan up | Measles CPE | Efa HMGR inh
CCOC(=O)C1=C(N)OC2=C(C(=O)CCC2)C1c1sccc1C (configuration not stated) | 13 | 4 | -8 | 47* | 1 | -1
CCOC(=O)c1[nH]c2ccccc2c1NC(=O)c1ccc(S(=O)(=O)N2CCCC2)cc1 | . | -2 | -27 | 1 | 21* | 3
CC(C)(CCl)C(=O)Nc1ccnc(-c2ccncc2)n1 | -5 | 3 | . | . | . | -2
COC(=O)c1ccccc1NC(=O)CSc1nnc(CNS(=O)(=O)c2ccc(C)cc2)n1C | 19 | 9 | -18 | -29 | 14 | 14*
COc1ccc(-c2ccc(SCC(=O)c3ccccc3)nn2)cc1OC | . | -19 | . | . | . | 11*
CC(=O)Nc1ccc(OCC(O)Cn2c(C)nc3ccccc32)cc1 (configuration not stated) | -1 | 1 | -9 | 1 | 28 | 2
COc1cc(/C=N/c2oc(-c3ccccc3)cc2C#N)ccc1O | -12 | -8 | -62 | -9 | 10 | 10*
O=C(O)CCCN1C(=O)/C(=C/c2ccncc2)SC1=S | -11 | . | . | . | . | .
CCCOc1ccc(/C=C/C(=O)Nc2ccc([N+](=O)[O-])cc2)cc1 | . | 12 | -34 | -3 | 51* | -3
O=C(O)C(Cc1ccccc1)N=Cc1c(O)c2ccccc2oc1=O (configuration not stated) | -3 | 31* | . | . | . | -3
CCOc1ccc(Br)cc1S(=O)(=O)Nc1ccc(N2CCOCC2)cc1 | -1 | 8 | -39 | -5 | 77* | -1
C/C(=N\NC(=S)Nc1ccccc1C)c1ccc(O)cc1 | -2 | 4 | . | . | . | 4
CC(C)OCCCNC(=O)c1ccc2c(c1)ncn2C1CCCC1 | . | -3 | -27 | 7 | 8 | 1
COc1ccc(C2=NO[C@@H]3C(=O)N(C4CCCCC4)C(=O)[C@H]23)cc1OC | -1 | 10 | -56 | 3 | 19 | -3
CNC(=O)NC(=O)C(C)OC(=O)c1cc2c(s1)CCCCC2 (configuration not stated) | -3 | -2 | -10 | -7 | 29* | 1
O=C(CNC(=S)N(Cc1ccccc1F)C1CCCCC1)NCCCN1CCOCC1 | 7 | 8 | . | . | . | 13*
CCN(CC(=O)NCCc1ccc(F)cc1)Cc1nc2ccccc2c(=O)[nH]1 | 46* | . | . | . | . | .
CCOC(=O)c1ccc(-n2[nH]c(-c3ccccc3)cc2=O)cc1 | 2 | -30 | 97* | -18 | 7 | -4
CCCCN(Cc1ccccc1)C(=O)CCN1C(=O)C2C3C=CC(C3)C2C1=O (configuration not stated) | 0 | 4 | . | . | . | -8
COc1ccc(OC)c(/C(C)=N/Nc2ccc(C(=O)O)cc2)c1 | . | 5 | . | . | . | 0
COc1cc(/C=N/NC(=O)c2ccccc2)ccc1O | 3 | 4 | . | . | . | 5
Cc1ccc(-n2c(CNc3ccc(F)cc3)nnc2SCC(=O)N2CCCC2)cc1 | 8 | 6 | 7 | -20 | 2 | -10
CS(=O)(=O)c1[nH]nc(-c2ccccc2Cl)c1C#N | -11 | . | . | . | . | .
Cc1cc(C)n2nc(-c3cccnc3)nc2n1 | 3 | -1 | -12 | -8 | 5 | -2
CCCCCCCCCCCCN1[C@@H](CC(=O)O)c2cc(F)ccc2S1(=O)=O | 8 | . | . | . | . | .
SMILES | Rad51 HR inh | Arbovirus anti | Yeast growth inh | Yeast lifespan up | Measles CPE | Efa HMGR inh
O=C(NCCOc1ccccc1Cl)C(=O)c1c[nH]c2ccccc12 | 4 | 3 | . | . | . | 17*
COc1ccc(C(=O)NC(=S)NNC(=O)c2cnccn2)cc1OC | 8 | -19 | 90* | -5 | 1 | 0
O=C(Cn1cc([N+](=O)[O-])cn1)Nc1cccnc1 | 19 | 0 | . | . | . | -8
Cc1nn(C(C)(C)C)c(OC(=O)c2ccco2)c1Sc1ccccc1 | -4 | 0 | -33 | 47 | 23 | -5
c1coc(CNc2c3c(nc4ncnn24)CCCC3)c1 | 3 | 28 | -56 | -6 | 11 | 0
O=C1/C(=C/c2cccnc2)CCc2c1[nH]c1ccccc21 | . | 4 | . | . | . | 0
CN(C)S(=O)(=O)c1cccc(-c2nnc(SCc3ccc4c(c3)OCCO4)o2)c1 | 3 | 6 | -11 | -23 | -1 | -7
O=[N+]([O-])c1ccc(O)c2ncccc12 | -12 | -36 | 99* | -9 | 12 | -6
COc1ccc(-c2nc3c(n2O)CCCC3=O)cc1OC | 10 | 4 | -14 | -14 | 89* | 2
CC1(C)Cc2ccccc2-c2nnc(C(F)(F)F)n21 | -40 | 7 | -4 | -2 | 41* | -3
CCCC12CN3CCN(CC(C3)/C1=N\NC(=O)c1ccc(C(C)(C)C)cc1)C2 | 6 | -7 | -27 | 0 | 7 | -4
O=c1oc(-c2ccccc2NS(=O)(=O)c2ccc3ccccc3c2)nc2ccccc12 | -11 | 30* | -24 | -4 | 39 | -4
CC[n+]1c(C)n(-c2ccccc2)c2ccc(C(=O)OC)cc21 | 5 | 6 | . | . | . | 16*
Cc1nnsc1Sc1ccccc1 | 29 | -1 | . | . | . | -2
O=S(=O)(CCSc1ccccn1)c1nc2ccccc2s1 | -7 | -38 | 0 | 60* | 7 | 2
N#Cc1c(C(F)(F)F)cc(-c2ccc(F)cc2)[nH]c1=O | -1 | 30 | . | . | . | -3
CCCCCn1c(=O)[nH]c2cc(C(=O)NCCc3ccc(OC)c(OC)c3)ccc2c1=O | 6 | 0 | -13 | 1 | 38* | 2
Cc1cccc(-n2cnc3cc(C(=O)N4CCc5ccccc54)ccc32)c1 | 6 | -14 | -16 | -1 | 21 | -3
Cc1ccc(C(=O)N/C(=C\c2cccs2)C(=O)NCCc2c[nH]c3ccccc23)cc1 | 2 | -21 | -11 | 4 | 5 | -8
Oc1ccc2ccccc2c1N=Nc1ccccn1 | -8 | -23 | 90* | -7 | 1 | 4
Cc1ccc(-n2c(C)cc(/C=N/NC(=O)c3ccc(CN4CCOCC4)cc3)c2C)cc1 | -8 | -4 | -61 | -25 | 71* | -1
CCCCn1c(SCC(=O)Nc2nnc(CC)s2)nc2c1c(=O)n(C)c(=O)n2C | 4 | 2 | -25 | -10 | 8 | -3
CCCc1cc(C(=O)NC2CCCC2)no1 | 2 | 0 | -1 | -9 | 13 | -5
O=C(C1CC1)N1CCCC(c2ccc(Cl)cc2)=N1 | -1 | 8 | . | . | . | 10*
CCOC(=O)CSc1nnc(-c2ccco2)n1-c1ccc(C)cc1 | -1 | 5 | -30 | 4 | 38* | -1
Nc1nc(CSCCO)nc(Nc2ccccc2)n1 | -6 | 1 | -28 | 0 | 32* | -3
COC(=O)CNC(=O)c1cc(OC)cc(OC)c1 | 5 | -1 | . | . | . | 18*
